From ChEMBL document CHEMBL1132158, “4-[[2-(1-Methyl-2-pyrrolidinyl)ethyl]thio]phenol hydrochloride (SIB-1553A): a novel cognitive enhancer with selectivity for neuronal nicotinic acetylcholine receptors” (J Med Chem, 1999)

Tests used:
Type in all cases: functional
Rattus norvegicus [1] = assay: Acetylcholine release data in […] rats when compound was administered subcutaneously at dose of 40(mg/Kg)
Rattus norvegicus [2] = organism: Rattus norvegicus; assay: In vitro efficacy to stimulate [3H]-dopamine from brain slice preparations
Outline: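 Striatal brain slices stimulated with test compound at 300 μM; [3H]dopamine release measured. […] Mean ± SD of 3–6 experiments.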

Rattus norvegicus [3] = assay: Acetylcholine release data in […] rats when compound was administered subcutaneously at dose of 40 mg/kg; settings: route subcutaneous
Outline: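 In vivo acetylcholine release from hippocampus of freely moving Sprague–Dawley rats after subcutaneous dosing. […] Mean ± SEM of 2–6 independent experiments, compared against saline control by two-way repeated measures ANOVA with Student–Newman–Keuls post-hoc test.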

Rattus norvegicus [4] = organism: Rattus norvegicus; assay: In vitro efficacy to stimulate the release of [3H]dopamine from rat striatal slices
Outline: (§1)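 Release of [3H]DA (striatum) or [3H]NE (hippocampus, prefrontal cortex) from rat brain slice preparations stimulated by test compound at 300 μM. […] Mean ± SD of 3–6 experiments.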

Rattus norvegicus [5] = organism: Rattus norvegicus; assay: In vitro efficacy to stimulate [3H]NE in rat prefrontal cortex membrane slice; outline: as §1
Rattus norvegicus [6] = organism: Rattus norvegicus; assay: In vitro efficacy to stimulate [3H]NE in rat hippocampus; outline: as §1

Compound | Activity (Rattus norvegicus [1]) | Efficacy (Rattus norvegicus [2]) | Activity (Rattus norvegicus [3]) | Efficacy (Rattus norvegicus [4]) | Efficacy (Rattus norvegicus [5]) | Efficacy (Rattus norvegicus [6])
CN1CCCC1CCSc1ccccc1 (configuration not stated) | 0.6 | 1.5 | – | – | – | –
CN1CCC[C@H]1CCSc1ccc(O)cc1 | – | – | 13 | 4.3 | 0.35 | 0.3
CN1CCC[C@@H]1CCSc1ccc(O)cc1 | – | – | 10 | 4.1 | 0.3 | 0.2
CN1CCCC1CCSc1ccc(O)cc1 (configuration not stated) | – | – | 12 | 6.5 | 0.6 | 0.2
CN1CCC[C@H]1c1cccnc1 [NICOTINE] | – | – | – | 1 | 1 | 1
